Assays:
[1] = pKa value was determined; type: physicochemical
Method in brief: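 Determined by autotitration with a pH meter and autoburette; mean of two or more independent measurements.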

[2] = molecular target: T1, Muscarinic acetylcholine receptor (Rattus norvegicus) (UniProt P08482+P08483+P08485+P08911+P10980)
[3] = molecular target: T1, Muscarinic acetylcholine receptor (Rattus norvegicus); remark: listed apart in the source
[4] = Ratio of apparent binding affinities of NMS and Oxo-M
[5] = molecular target: T1, Muscarinic acetylcholine receptor (Rattus norvegicus); assay: Apparent binding affinity against rat cortical Muscarinic acetylcholine receptor by the displacement of [3H]N-methylscopolamine; type: protein assay
Method in brief: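 Membranes from cortex of male Sprague-Dawley rats (250–300 g), resuspended in 20 mM HEPES Krebs' buffer pH 7.4. Displacement of 0.1 nM [3H]-N-methylscopolamine; 60 min incubation at 30 °C, ended by filtration. Apparent affinity constant corrected for radioligand occupancy, given in micromolar; geometric mean of at least three independent experiments on separate occasions.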

[6] = molecular target: T1, Muscarinic acetylcholine receptor (Rattus norvegicus); assay: Apparent binding affinity against rat cortical Muscarinic acetylcholine receptor by the displacement of [3H]oxotremorine-M; type: protein assay
Method in brief: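 Rat brain membranes from male Sprague-Dawley rats (250–300 g), resuspended in 20 mM HEPES buffer pH 7.4. Displacement curves use 3.0 nM [3H]oxotremorine-M; incubation 40 min at 30 °C, stopped by filtration through polyethyleneimine-presoaked filters.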

pKa [1] | K app [2] [µM] | K app [3] [µM] | Ratio [4] | K app [5] [µM] | K app [6] [µM] | SMILES
8.25 | – | – | – | – | – | Nc1noc(C2=CCCNC2)n1
– | 13 | 0.23 | – | – | – | OCCc1noc(C2=CCCNC2)n1
8.24 | 2.3 | 0.0031 | – | – | – | Cc1noc(C2=CCCNC2)n1
– | 34 | 0.11 | – | – | – | OCc1noc(C2=CCCNC2)n1
– | 4.3 | 0.0074 | – | – | – | CCc1noc(C2=CCCNC2)n1
8.23 | 2.5 | 0.035 | – | – | – | C=Cc1noc(C2=CCCNC2)n1

Continued, compound first:

SMILES | pKa [1] | K app [2] [µM] | K app [3] [µM] | Ratio [4] | K app [5] [µM] | K app [6] [µM]
Cc1noc(C2=CCCN(C)C2)n1 | 7.16 | – | – | – | – | –
Cc1noc(C2=CC(C)CN(C)C2)n1 (stereo not given) | 7.34 | 15 | 0.87 | – | – | –
CCC1C=C(c2nc(C)no2)CNC1 (stereo not given) | – | 25 | 0.97 | – | – | –
CN(C)c1noc(C2=CCCNC2)n1 | 8.58 | 3.5 | 0.082 | – | – | –
Cc1noc(C2=CCC(C)NC2)n1 (stereo not given) | 8.2 | – | – | 130 | 16 | 0.12
CN1CCC=C(c2nc(N(C)C)no2)C1 | 7.24 | 2.5 | 0.12 | – | – | –
Cc1noc(C2=CCC(C)N(C)C2)n1 (stereo not given) | 7.35 | 2.4 | 0.061 | – | – | –
FCCc1noc(C2=CCCNC2)n1 | 8.29 | 5.7 | 0.021 | – | – | –
Cc1noc(C2=CC(C)CNC2)n1 (stereo not given) | 8.17 | 2.7 | 0.037 | – | – | –
COC(=O)C1=CCCNC1 | – | 23 | 0.012 | – | – | –

From ChEMBL document CHEMBL1125623, “Tetrahydropyridyloxadiazoles: semirigid muscarinic ligands” (J Med Chem, 1991)
